The results in this text go back to ChEMBL document CHEMBL1122807, “2-Substituted thiazolidine-4(R)-carboxylic acids as prodrugs of L-cysteine. Protection of mice against acetaminophen hepatotoxicity” (1984).

Test [1] deals with Mus musculus. In words: Compound was evaluated for its protective activity against acetaminophen (750 mg ([…]) /kg) toxicity, given intraperitoneally in mice and the survival of the mice was determined at 48 h; 23/26. Type of test: functional. A digest of the protocol: (§1)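 Swiss-Webster mice were fasted overnight (16 h) before use. Test compound, made up as a 15 mg/mL solution in sterile 0.1 N NaHCO3 (pH 6.5–7.5) and used within 1 h of preparation, was given at 2.45 mmol/kg ip 0.5 h after acetaminophen ip. Survivors were counted at 48 h. Counts are cumulative over at least three replicate experiments run at different times.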

The test system of test [2] is Mus musculus. In words: Compound was evaluated for its protective activity against acetaminophen (750 mg ([…]) /kg) toxicity, given intraperitoneally in mice and the number of animals with liver necrosis was determined after 0h. It counts as functional.
Test [3] relates to Mus musculus. In words: Compound was evaluated for its protective activity against acetaminophen (750 mg ([…]) /kg) toxicity, given intraperitoneally in mice and the number of animals with liver necrosis was determined after 3h. Type of test: functional. A digest of the protocol:
(§2)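 Overnight-fasted (16 h) Swiss-Webster mice received acetaminophen 750 mg/kg ip, then test agent 2.45 mmol/kg ip 0.5 h later. Agents were made at 15 mg/mL in sterile 0.1 N NaHCO3 (one in sterile water), pH 6.5–7.5, and used within 1 h. Liver sections from the first 18 animals per agent were coded and graded 0 to 4+ blind. Results pooled from ≥3 replicate experiments.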

Test [4] concerns Mus musculus. In words: Compound was evaluated for its protective activity against acetaminophen (750 mg ([…]) /kg) toxicity, given intraperitoneally in mice and the number of animals with liver necrosis was determined.
In test [5] the test system is Mus musculus. The experiment in a line: Compound was evaluated for its protective activity against acetaminophen (750 mg ([…]) /kg) toxicity, given intraperitoneally in mice and the number of animals with liver necrosis was determined after 2 hr. It counts as functional. The method in brief:
as §2

Test [6] concerns Mus musculus. In words: Compound was evaluated for its protective activity against acetaminophen (750 mg ([…]) /kg) toxicity, given intraperitoneally in mice and the survival of the mice was determined at 48 h; 0/18. It counts as functional. The method in brief:
as §1

In test [7] the test system is Mus musculus. The experiment in a line: Compound was evaluated for its protective activity against acetaminophen (750 mg ([…]) /kg), given intraperitoneally) in mice and the number of animals with liver necrosis was determined after 3h. It counts as functional. A digest of the protocol:
as §2

Test [8] concerns Mus musculus. In words: Compound was evaluated for its protective activity against acetaminophen (750 mg ([…]) /kg) toxicity, given intraperitoneally in mice and the number of animals with liver necrosis was determined after 1 hr. Type of test: functional.
In test [9] the test system is Mus musculus. In words: Compound was evaluated for its protective activity against acetaminophen (750 mg ([…]) /kg) toxicity, given intraperitoneally in mice and the survival of the mice was determined at 48 h; 13/24. It counts as functional. A digest of the protocol: as §1
For test [10], the system named is Mus musculus. The experiment in a line: Compound was evaluated for its protective activity against acetaminophen (750 mg ([…]) /kg) toxicity, given intraperitoneally in mice and the survival of the mice was determined at 48 h; 24/24. It counts as functional. The method in brief:
as §1

Test [11] concerns Mus musculus. The experiment in a line: Compound was evaluated for its protective activity against acetaminophen (750 mg ([…]) /kg) toxicity, given intraperitoneally in mice and the survival of the mice was determined at 48 h; 19/24. Type of test: functional. The method in brief: as §1
Test [12] relates to Mus musculus. The experiment in a line: Compound was evaluated for its protective activity against acetaminophen (750 mg ([…]) /kg) toxicity, given intraperitoneally in mice and the survival of the mice was determined at 48 h; 30/30. Type of test: functional. A digest of the protocol: as §1
For test [13], the species on record is Mus musculus. The experiment in a line: Compound was evaluated for the excretion of 14CO2 (carbon dioxide) in expired air of mice and the activity was determined as percent of dose excreted as 14CO2 at following time intervals - 12-16 h. It counts as functional. A digest of the protocol:
(§3)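 Mice were dosed with thiazolidine carrying 14C at ring C-2 and the methyl carbon. Expired 14CO2 was trapped, and the trap was changed at 4, 8, 12, 16 and 24 h. Aliquots were counted by liquid scintillation against an aqueous Na2 14CO3 standard and expressed as percent of dose. The experiment was repeated in a second mouse (24 g, 2.57 mmol/kg).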

Test [14] has as its system Mus musculus. The experiment in a line: Compound was evaluated for its protective activity against acetaminophen (750 mg ([…]) /kg) toxicity, given intraperitoneally in mice and the survival of the mice was determined at 48 h; 28/30. It counts as functional.
Test [15] is filed under the species Mus musculus. In words: Compound was evaluated for the excretion of 14CO2 (carbon dioxide) in expired air of mice and the activity was determined as percent of dose excreted as 14CO2 at following time intervals - 4-8h. It counts as functional. A digest of the protocol: as §3
Test [16] is filed under the species Mus musculus. The experiment in a line: Compound was evaluated for the excretion of 14CO2 (carbon dioxide) in expired air of mice and the activity was determined as percent of dose excreted as 14CO2 at following time intervals - 8-12h. Type of test: functional. A digest of the protocol: as §3
For test [17], the species on record is Mus musculus. The experiment in a line: Compound was evaluated for the excretion of 14CO2 (carbon dioxide) in expired air of mice and the activity was determined as percent of dose excreted as 14CO2 at following time intervals - 0-4 hr. It counts as functional. A digest of the protocol:
as §3

The species named for test [18] is Mus musculus. The experiment in a line: Compound was evaluated for the excretion of 14CO2 (carbon dioxide) in expired air of mice and the activity was determined as percent of dose excreted as 14CO2 at following time intervals - 16-24h. Type of test: functional. A digest of the protocol: as §3
Test [19] concerns Mus musculus. The experiment in a line: Compound was evaluated for its protective activity against acetaminophen (750 mg ([…]) /kg) toxicity, given intraperitoneally in mice and the survival of the mice was determined at 48 h; 17/17. Type of test: functional.

In the case of `O=C(O)[C@@H]1CSC(c2ccccc2)N1` (some centres undefined), in the test on Mus musculus [1], the Survival was determined as 23. Also, the “No. of animals with liver necrosis” value with Mus musculus [2] is 7; in the test with Mus musculus [3], 6; in the test on Mus musculus [4] it was 2; in the test on Mus musculus [5] it was 3.
Take `CC1N[C@@H](C(=O)O)CS1` (some centres undefined): the Survival in the test with Mus musculus [6] was 0. Also, the figures for the “No. of animals with liver necrosis” value in the test on Mus musculus [7] and in the test with Mus musculus [4] were 1 and 17, respectively.
Regarding `O=C(O)[C@@H]1CSC(c2ccncc2)N1` (some centres undefined), the “No. of animals with liver necrosis” value in the test on Mus musculus [2] came out at 2; in the test with Mus musculus [3] it was 5; in the test with Mus musculus [8] it was 4; with Mus musculus [4], 6; in the test with Mus musculus [5], 1. Also, the Survival in the test on Mus musculus [9] amounted to 13.
For `CCCCCC1N[C@H](C(=O)O)CS1` (some centres undefined), the Survival in the test with Mus musculus [10] amounted to 24. In addition, the “No. of animals with liver necrosis” value in the test with Mus musculus [2] was 16; in the test with Mus musculus [8], 2.
Consider `CCC1N[C@H](C(=O)O)CS1` (some centres undefined), for which the “No. of animals with liver necrosis” value is 3 with Mus musculus [2]; 3 in the test on Mus musculus [3]; 3 in the test with Mus musculus [8]; 6 in the test with Mus musculus [4]; 3 in the test on Mus musculus [5]. In the test on Mus musculus [11], the Survival came to 19.
In turn, `CCCC1N[C@H](C(=O)O)CS1` (some centres undefined) registered a Survival in the test on Mus musculus [12] of 30. Further, the “No. of animals with liver necrosis” value in the test with Mus musculus [2] worked out at 9; in the test on Mus musculus [8], 6; in the test with Mus musculus [4], 2; in the test on Mus musculus [5], 1.
As for `CC1N[C@H](C(=O)O)CS1` (some centres undefined), the Of dose excreted stood at 2.9% in the test listed under Mus musculus [13]; 7% in the test listed under Mus musculus [15]; 4.3% in the test listed under Mus musculus [16]; 61.9% in the test filed under Mus musculus [17]; 3.7% in the test listed under Mus musculus [18]. Besides, the “No. of animals with liver necrosis” value in the test on Mus musculus [2] is 17; with Mus musculus [4] it was 1. This molecule came in with a Survival in the test on Mus musculus [14] of 28.
`CC(=O)N[C@@H](CS)C(=O)O` [ACETYLCYSTEINE] had a Survival in the test with Mus musculus [19] of 17. For the same molecule, the “No. of animals with liver necrosis” value in the test with Mus musculus [2] is on record as 15; in the test with Mus musculus [8] it was 2.
